Measurements from ChEMBL document CHEMBL1138678, “Concise synthesis and structure-activity relationships of combretastatin A-4 analogues, 1-aroylindoles and 3-aroylindoles, as novel classes of potent antitubulin agents” (J Med Chem, 2004).

Assays:
Tubulin beta-1 chain = Tubulin beta-1 chain (Homo sapiens, UniProt Q9H4B7); experiment: Inhibition of tubulin polymerization
In short: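 MAP-rich tubulin at 2 mg/mL in 100 mM PIPES (pH 6.9), 2 mM MgCl2, 1 mM GTP, 2% (v/v) DMSO with compound. Turbidity read at 350 nm, 37 °C, every 30 s for 30 min. Area under curve scaled between untreated control (100%) and 10 μM colchicine (0%). IC50 by nonlinear regression, at least three experiments.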

NUGC-3 = experiment: Concentration required for the 50% inhibition of human stomach cancer (NUGC3) cell line growth; assay type: functional, cell-based
MKN-45 = experiment: Concentration required for the 50% inhibition of human stomach cancer (MKN45) cell line growth; assay type: functional, cell-based
MES-SA = experiment: Concentration required for the 50% inhibition of human uterine cancer (MESSA) cell line growth; assay type: functional, cell-based
MCF7 = experiment: Concentration required for the 50% inhibition of human breast cancer (MCF-7) cell line growth; assay type: functional, cell-based
A549 = experiment: Concentration required for the 50% inhibition of human lung caner (A549) cell line growth; assay type: functional, cell-based

Tubulin beta-1 chain, sequence (Q9H4B7 whole entry): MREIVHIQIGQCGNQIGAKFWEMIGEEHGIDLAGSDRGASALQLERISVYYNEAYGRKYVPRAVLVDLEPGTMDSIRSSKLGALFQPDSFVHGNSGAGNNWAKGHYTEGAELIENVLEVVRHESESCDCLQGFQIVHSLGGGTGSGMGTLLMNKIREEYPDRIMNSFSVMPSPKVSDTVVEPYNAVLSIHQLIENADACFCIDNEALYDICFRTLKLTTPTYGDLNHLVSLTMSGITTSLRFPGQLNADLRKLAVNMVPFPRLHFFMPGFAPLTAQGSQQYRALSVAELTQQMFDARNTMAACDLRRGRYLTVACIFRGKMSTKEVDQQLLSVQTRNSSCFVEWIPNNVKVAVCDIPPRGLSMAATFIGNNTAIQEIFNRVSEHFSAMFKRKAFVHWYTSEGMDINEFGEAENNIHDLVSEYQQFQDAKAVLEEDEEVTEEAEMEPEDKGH

COc1cc(OC)cc(C(=O)c2c[nH]c3cc(OC)ccc23)c1
IC50 (Tubulin beta-1 chain): 2690 nM

COc1ccc2c(c1)cc(C)n2C(=O)c1cc(OC)c(OC)c(OC)c1
IC50 (Tubulin beta-1 chain): 3310 nM

COc1ccc2c(ccn2C(=O)c2ccc3c(c2)OCO3)c1
IC50 (NUGC-3): > 10000 nM
IC50 (MKN-45): > 10000 nM
IC50 (MES-SA): > 10000 nM
IC50 (MCF7): > 10000 nM
IC50 (A549): > 10000 nM

COc1ccc(/C=C\c2cc(OC)c(OC)c(OC)c2)cc1O [COMBRETASTATIN A4]
IC50 (NUGC-3): > 10000 nM
IC50 (MKN-45): 82 nM
IC50 (MES-SA): 13 nM
IC50 (MCF7): 8 nM
IC50 (A549): 117 nM

COc1cc(C(=O)c2c[nH]c3cccc(OC)c23)cc(OC)c1OC
IC50 (NUGC-3): 3360 nM
IC50 (MKN-45): 487 nM
IC50 (MES-SA): 9390 nM
IC50 (MCF7): 9060 nM
IC50 (A549): 6500 nM

COc1ccc2c(ccn2C(=O)c2cc(OC)c(OC)c(OC)c2)c1
IC50 (Tubulin beta-1 chain): 3760 nM

COc1ccc2c(C(=O)c3cc(OC)c(OC)c(OC)c3)c(C)[nH]c2c1
IC50 (Tubulin beta-1 chain): 900 nM

COc1ccc2c(C(=O)c3cc(OC)c(OC)c(OC)c3)c[nH]c2c1
IC50 (NUGC-3): 1 nM
IC50 (MKN-45): 4 nM
IC50 (Tubulin beta-1 chain): 2180 nM
IC50 (MES-SA): 4 nM
IC50 (MCF7): 7 nM
IC50 (A549): 23 nM

COc1ccc2[nH]cc(C(=O)c3cc(OC)c(OC)c(OC)c3)c2c1
IC50 (NUGC-3): 360 nM
IC50 (MKN-45): 326 nM
IC50 (MES-SA): 884 nM
IC50 (MCF7): 639 nM
IC50 (A549): 614 nM
